{"data": "Assay results of several laboratories", "read-out": "cell growth or viability"}
{"SMILES": "O=C(Nc1ccc(C(F)(F)F)cc1)Nc1cccc(C(=O)Nc2ccc3[nH]ncc3c2)c1", "cell line": "KM12", "assay": "ATP luminescence", "conditions": "72 h", "endpoint": "IC50", "value": "33.5 µM"}
{"SMILES": "Cc1ccc(C(CS(=O)(=O)c2ccccc2)=NN=C2N=C(c3ccc(Br)cc3)CS2)cc1", "cell line": "WM 266-4", "assay": "MTT", "conditions": "0.4 µM, 48 h", "endpoint": "viability", "value": "63.8%"}
{"SMILES": "Cn1cc(-c2cc(N3CCCCS3(=O)=O)ccc2Oc2ccc(F)cc2F)c2c(F)c[nH]c2c1=O", "cell line": "MOLM-14", "assay": "CCK-8", "conditions": "72 h", "endpoint": "GI50", "value": "0.0081 µM"}
{"SMILES": "O=C1Nc2ccccc2C1=NNc1nnc(Cc2ccccc2)c2ccccc12", "cell line": "ZR75", "conditions": "30 µM", "endpoint": "inhibition", "value": "54.3%"}
{"SMILES": "CNC(=O)c1cc(Oc2ccc(NC(=O)Nc3ccc(Cl)c(C(F)(F)F)c3)cc2)ccn1", "cell line": "WM 266-4", "assay": "MTT", "conditions": "100 µM, 48 h", "endpoint": "viability", "value": "33.9%"}
{"SMILES": "COc1ccc(-c2nc(NN=C3C(=O)Nc4ccc(F)cc43)c3ccccc3n2)cc1OC", "cell line": "ZR75", "conditions": "30 µM", "endpoint": "inhibition", "value": "26.5%"}
{"SMILES": "O=C(Nc1cnn2ccc(N3CCC[C@@H]3c3cc(F)ccc3F)nc12)N1CC[C@H](O)C1", "cell line": "KM12", "assay": "ATP luminescence", "conditions": "72 h", "endpoint": "IC50", "value": "> 50 µM"}
{"SMILES": "COc1ccc2c(c1)C(=NNc1nc3ccccc3n(C)c1=O)C(=O)N2", "cell line": "ZR75", "conditions": "30 µM", "endpoint": "inhibition", "value": "76%"}
{"SMILES": "NC(=S)NN=C(CS(=O)(=O)c1ccccc1)c1ccc(F)cc1", "cell line": "WM 266-4", "assay": "MTT", "conditions": "0.4 µM, 48 h", "endpoint": "viability", "value": "58%"}
{"SMILES": "CC#CC(=O)N1CC[C@@H](n2cc(-c3ccc(Oc4c(F)cccc4F)cc3)c3c(N)n[nH]c(=O)c32)C1", "cell line": "JeKo-1", "assay": "ATP luminescence", "conditions": "72 h", "endpoint": "GI50", "value": "4.88 µM"}
{"SMILES": "Cn1c(=O)c(NN=C2C(=O)Nc3ccc(Cl)cc32)nc2ccccc21", "cell line": "ZR75", "conditions": "30 µM", "endpoint": "inhibition", "value": "29.8%"}
{"SMILES": "Cc1ccc(C(CS(=O)(=O)c2ccccc2)=NNC2=NC(=O)C(=NNc3ccccc3)S2)cc1", "cell line": "WM 266-4", "assay": "MTT", "conditions": "100 µM, 48 h", "endpoint": "viability", "value": "35.7%"}
{"SMILES": "COc1ccc2c(c1)C(=NNc1nnc(Cc3ccccc3)c3ccccc13)C(=O)N2", "cell line": "ZR75", "conditions": "30 µM", "endpoint": "inhibition", "value": "30.9%"}
{"SMILES": "COc1cccc(Oc2ccccc2NC(=O)CNC(=O)c2cccc3ccccc23)c1", "cell line": "SR", "assay": "SRB", "conditions": "48 h", "endpoint": "GI50", "value": "0.115 µM"}
{"SMILES": "COc1ccc2c(c1)C(=NNc1ncnc3cc(OC)c(OC)cc13)C(=O)N2", "cell line": "ZR75", "conditions": "10 µM", "endpoint": "inhibition", "value": "32%"}
{"SMILES": "O=C1Nc2ccc(F)cc2/C1=N/NC(=O)c1cc2ccccc2[nH]1", "cell line": "ZR75", "conditions": "30 µM", "endpoint": "inhibition", "value": "40%"}
{"SMILES": "O=C(Nc1ccc(OC(F)(F)F)cc1)Nc1cccc(C(=O)Nc2ccc3[nH]ncc3c2)c1", "cell line": "KM12", "assay": "ATP luminescence", "conditions": "72 h", "endpoint": "IC50", "value": "43.3 µM"}
{"SMILES": "O=C1Nc2ccc(Br)cc2/C1=N/NC(=O)c1cc2ccccc2[nH]1", "cell line": "ZR75", "conditions": "30 µM", "endpoint": "inhibition", "value": "58.9%"}
{"SMILES": "Cc1cc(C)n(C(=S)[S][Au][PH](CCCCCC[PH]([Au][S]C(=S)n2nc(C)cc2C)(c2ccccc2)c2ccccc2)(c2ccccc2)c2ccccc2)n1", "cell line": "KM12", "endpoint": "GI50", "value": "0.386 µM"}
{"SMILES": "CN1C(=O)/C(=N\\NC(=O)c2cc3ccccc3[nH]2)c2cc(F)ccc21", "cell line": "ZR75", "conditions": "30 µM", "endpoint": "inhibition", "value": "78.8%"}
{"SMILES": "Cc1ccc(C(CS(=O)(=O)c2ccccc2)=NNc2nc(-c3ccc(OCCCCOc4ccc(-c5csc(NN=C(CS(=O)(=O)c6ccccc6)c6ccc(C)cc6)n5)cc4)cc3)cs2)cc1", "cell line": "WM 266-4", "assay": "MTT", "conditions": "0.4 µM, 48 h", "endpoint": "viability", "value": "77%"}
{"SMILES": "Cc1ccc2c(c1)C(=NNc1nc3ccccc3n(C)c1=O)C(=O)N2", "cell line": "ZR75", "conditions": "30 µM", "endpoint": "inhibition", "value": "71%"}
{"SMILES": "CN1C(=O)/C(=N\\NC(=O)c2cc3ccccc3[nH]2)c2cc(Cl)ccc21", "cell line": "ZR75", "conditions": "30 µM", "endpoint": "inhibition", "value": "81.8%"}
{"SMILES": "CC(C)(C)c1nc(-c2cccc(NS(=O)(=O)c3c(F)cccc3F)c2F)c(-c2ccnc(N)n2)s1", "cell line": "WM 266-4", "assay": "MTT", "conditions": "25 µM, 48 h", "endpoint": "viability", "value": "47.7%"}
{"SMILES": "COc1ccc2c(c1)/C(=N/NC(=O)c1cc3ccccc3[nH]1)C(=O)N2C", "cell line": "ZR75", "conditions": "30 µM", "endpoint": "inhibition", "value": "82.5%"}
{"SMILES": "COc1ccc2c(c1)C(=NNc1nc(-c3ccc(OC)c(OC)c3)nc3ccccc13)C(=O)N2", "cell line": "ZR75", "conditions": "30 µM", "endpoint": "inhibition", "value": "23.1%"}
{"SMILES": "O=C(N/N=C1\\C(=O)N(c2ccccc2)c2ccccc21)c1cc2ccccc2[nH]1", "cell line": "ZR75", "conditions": "30 µM", "endpoint": "inhibition", "value": "92.2%"}
{"SMILES": "COc1ccc(C2=Nn3c(NN=C4C(=O)Nc5ccc(OC)cc54)nnc3SC2)cc1", "cell line": "SR", "assay": "SRB", "conditions": "10 µM", "endpoint": "inhibition", "value": "36%"}
